This excerpt belongs to a sample that is enriched for hits.
Lung fibro prol – blocks proliferation of human lung fibroblasts; viability, % at 10 µM; LL 47 human lung fibroblast viability, ATP luminescence; stronger effect = lower value; 85,000 tested, 1.1% active;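 active = viability at or below 50% in the single dose screen; inactive = viability above 50%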;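 also: compound exposure lasted 72 h before the ATP readout; 100% = median luminescence of untreated cell-only wells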
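Benchmarks: Cell-only wells, no compound | Test system: LL 47 human lung fibroblasts, passage 12 or lower | Input: 1,150 cells/well | Measured by: CellTiter-Glo luminescence measuring cellular ATP | Medium: IMEM, 15% FBS supplement | Schedule: Overnight attachment after seeding, then 72 h compound exposure at 37 °C | Doses: Compound addition at 0.1% DMSO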
bCat KO growth – beta-catenin-lacking colon tumor cell growth suppression; HCT116 beta-catenin knockout viability, CellTiter-Glo, 60 h; stronger effect = lower value; viability, % at 10 µM; 140,000 tested, 1.5% active;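 active = viability at or under a set limit, the compound median less 4 SD, cut at about 6% in these data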;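 also: 0% = Hyamine 1622 control at 20 µM and 100% = untreated cell control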
HCT116 PTEN-null – suppresses growth of cells with PTEN deletion. HCT116 PTEN-null viability, CellTiter-Glo, 60 h; stronger effect = lower value. viability, % at 10 µM. 140,000 tested, 1.2% active. AID 827;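 active = viability at or below a set limit, 4 SD under the median of all tested compounds, cut at about 3.7% in these data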;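 also: PTEN knockout HCT116 line with beta catenin targeted HCT116 as companion control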
H69AR growth 86K – blocks growth of human H69AR lung tumor cells; AID 598; viability, % at 10 µM; 85,000 tested, 6% active; H69AR lung tumor viability, ATP luminescence, 72 h; stronger effect = lower value;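 active = viability at or below 40%; inactive = viability above 40%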;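 also: multidrug resistant small cell line overexpressing MRP-1 efflux transporter; 100% = mean luminescence of untreated control wells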
HUVEC inhibit – blocks proliferation of human endothelial cells; HUVEC proliferation, CellTiter-Glo luminescence, 72 h; stronger effect = lower value; viability, % at 10 µM (by protocol); 86,000 tested, 1.1% active;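 active = viability at or below 30%; inactive = viability above 30%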;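 also: 100% = median luminescence of DMSO-only cell control wells on each plate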
The depositor's hits bear a star; x = no result shown.

SMILES | Lung fibro prol | bCat KO growth | HCT116 PTEN-null | H69AR growth 86K | HUVEC inhibit
O=c1c2ccccc2nc(COc2ccccc2)n1/N=C/c1cn[nH]c1-c1ccccc1 | x | 64 | 19 | x | x
COc1cc(OC)cc(-c2ncc3ccccn23)c1 | 98 | 76 | 84 | 38* | 81
OCCCNc1nc(-c2ccc(Cl)cc2)nnc1-c1ccccc1 | x | 91 | 87 | x | x
COc1ccc(C(=O)NC(NC(=S)Nc2ccc(S(N)(=O)=O)cc2)C(Cl)(Cl)Cl)cc1 (stereo not given) | x | 72 | 72 | x | x
Cc1cc2c(N3CCCCC3C)ncnc2s1 (stereo not given) | 94 | 77 | 82 | 37* | 102
CN1CCN(CCC(=O)N2c3ccccc3Sc3ccc(Cl)cc32)CC1 | 90 | 80 | 75 | 86 | 92
COc1ccc(C(=O)/C=C/c2cccs2)c(OC(=O)c2cccc([N+](=O)[O-])c2)c1 | x | 31 | 30 | x | x
CCCOc1ccc(C2/C(=C(\O)c3c(C)[nH]c(C(=O)OC)c3C)C(=O)C(=O)N2CCN(C)C)cc1 (stereo not given) | 105 | 81 | 78 | 94 | 104
CCCn1c(NC(=O)c2ccccc2)nc2ccccc21 | 71 | 42 | 38 | 31* | 86
CN1CCN(c2ccc(NC(=O)c3cccc(OCc4ccccc4)c3)cc2)CC1 | 61 | 2.6* | 14 | 32* | 3.5*
CCc1nn(C(C)C(=O)NCCN2CCN(c3cccc(C)c3C)CC2)c(=O)c2cc3occc3n12 (stereo not given) | x | 2.5* | 5 | x | x
O=C(CSc1nnnn1C1CCCCC1)NCc1ccccc1 | 101 | 91 | 88 | 92 | 100
CCN(CC)CCCN1C(=O)C(O)=C(C(=O)c2cccs2)C1c1ccccn1 (stereo not given) | 88 | x | x | 108 | 110
COC(=O)c1ccc2c(=O)n(CC3CCCO3)c(SCC(=O)Nc3ccccc3Cl)nc2c1 (stereo not given) | 80 | 2.5* | 2.2* | 8.2* | 47
COc1ccccc1C(=O)Oc1ccc2c(c1)O/C(=C\c1ccncc1)C2=O | x | 66 | 54 | x | x
COc1ccc(C(=S)Nc2ccc(C)cc2)cc1 | x | 83 | 105 | x | x
c1ccc2c(c1)oc1c(NCCCn3ccnc3)ncnc12 | 106 | 99 | 100 | 87 | 86
Clc1ccc(OCc2nnc3n2N=C(c2ccc4c(c2)OCCO4)CS3)c(Cl)c1 | 87 | 27 | 27 | 38* | 77
COc1ccccc1CNC(=O)C1CCN(Cc2nc(-c3cccc(Cl)c3)oc2C)CC1 | 89 | 22 | 24 | 40* | 56
O=C(NC1CCCCC1)N1CCC(c2nc(-c3ccc(S(=O)(=O)N4CCCC4)cc3)no2)CC1 | 83 | 62 | 50 | 30* | 73
COc1ccc(Nc2nnc(SCc3cc(=O)n4ccsc4n3)s2)cc1 | 108 | 105 | 94 | 76 | 68
CCCCOc1ncnc2c1[nH]c1ccc(OC)cc12 | 98 | 82 | 77 | 53 | 97
O=C(NCCc1ccncc1)Nc1cccc(Cl)c1 | 101 | 101 | 104 | 106 | 81
O=c1[nH]c(=O)n(Cc2ccccc2)c2nc(-c3ccc(Oc4ccc(F)cc4)c([N+](=O)[O-])c3)n(CCO)c12 | x | 0.8* | 1.1* | x | x
CNc1ccc(/C=C/C(=O)c2cccc3ccccc23)cc1[N+](=O)[O-] | x | 5.3* | 5 | x | x
SMILES | Lung fibro prol | bCat KO growth | HCT116 PTEN-null | H69AR growth 86K | HUVEC inhibit
Cc1ccccc1NC(=O)Cn1nc(-c2ccccc2)nc1-c1ccccc1 | x | 88 | 88 | x | x
CC1(C)Cc2c(C#N)c(OCC(=O)c3ccc(Cl)cc3)nc(-c3ccoc3)c2CO1 | 39* | 64 | 76 | 50 | 76
O=C(N/N=C/C(Br)=C\c1ccccc1)c1ccc2nc[nH]c2c1 | x | 2.2* | 3.3* | x | x
COc1ccc2[nH]c(=O)c(CN(C3CCCCC3)C(c3nnnn3Cc3ccco3)C(C)C)cc2c1 (stereo not given) | 39* | 50 | 47 | 96 | 56
Cc1cccc(N2CCN(c3nc4ccc(Cl)cc4n4cnnc34)CC2)c1C | 29* | 0.8* | 1.0* | 2.1* | 14*
COc1ccccc1C1Nc2cccc3cccc(c23)N1 | 110 | 80 | 90 | 86 | 87
Cc1nnc(NC(=O)CCC(=O)N2CCN(CCc3ccccc3)CC2)s1 | 92 | x | x | 91 | 93
CC(C)(NC(=O)N1CCCC1)c1cccc(C(C)(C)NC(=O)N2CCCC2)c1 | x | 107 | 106 | x | x
Cc1ccc(-n2ncc3c(NCc4ccc5c(c4)OCO5)ncnc32)c(C)c1 | 68 | 61 | 60 | 28* | 89
CO/N=C\C(=N\Nc1ccc(OC)cc1)C(=O)c1ccccc1 | 86 | 65 | 69 | 28* | 65
O=S(=O)(Nc1cccc(-c2nc3cccnc3s2)c1)c1ccc2c(c1)OCCO2 | 104 | 84 | 73 | 80 | 78
COc1cc(S(=O)(=O)Nc2ccccn2)ccc1F | 94 | 95 | 92 | 87 | 119
COc1ccc(-n2c(=O)cc(N3CCN(Cc4ccccc4)CC3)[nH]c2=O)cc1 | 90 | 88 | 100 | 93 | 88
O=C(Nc1cnc2ccccc2c1)c1cccnc1 | 102 | 101 | 103 | 7.7* | 106
Cc1ccnc(SCc2cc(=O)c(OC(=O)c3ccc(Cl)c([N+](=O)[O-])c3)co2)n1 | x | 101 | 102 | x | x
O=[N+]([O-])c1cccc(C2=NCCC(c3ccccc3)O2)c1 (stereo not given) | x | 105 | 108 | x | x
COc1ccccc1N1CCN(CCCNC(=O)Nc2ccccc2C)CC1 | 95 | 88 | 87 | 99 | 120
COc1ccc(CN2C(=O)CN=C2Nc2cc(C)ccc2C)cc1 | 95 | 98 | 91 | 40* | 79
CCC(=O)Nc1ccc(Cl)c(NC(=O)C(C)C)c1 | 98 | 108 | 97 | 93 | 94
NNC(=O)CSc1cccc2cccnc12 | x | 92 | 102 | x | x
Cc1cc(NC(=O)CSc2nnc(-c3ccc4c(c3)OCCO4)o2)no1 | 98 | 92 | 99 | 2.4* | 99
COc1ccc(NC(=O)CCC(=O)N/N=C/c2ccc([N+](=O)[O-])s2)cc1 | x | 1.4* | 1.1* | x | x
CC(C)Sc1nc(-c2cccs2)nc2c1c(=O)n(C)c(=O)n2C | 66 | x | x | 19* | 84
CCOc1cc(/C=N/n2cnnc2)ccc1OC(=O)c1cccc([N+](=O)[O-])c1 | x | 84 | 82 | x | x
CC(c1ccccc1)N(NC(=O)C(O)(c1ccccc1)c1ccccc1)C(=O)c1ccccc1 (stereo not given) | x | 36 | 1.7* | x | x
COc1ccc(-c2cc(-c3ccc(OC)cc3)c(C#N)c(SC)n2)cc1 | 100 | 64 | 64 | 64 | 73
c1ccc(-c2nc(N3CCN(c4ccccc4)CC3)nc(-n3ccnc3)n2)cc1 | 93 | 74 | 68 | 63 | 88
CCOC(=O)COc1ccc(S(=O)(=O)Nc2ccc3c(c2)OCO3)cc1 | 63 | 112 | 99 | 100 | 41
